Measured values collected from several papers.
Compare with care: the assays were run in different laboratories.
Effect on: binding

SMILES | target | technique | pH | notes | Kd [µM]
Cc1cc(Nc2cc3ncccc3c(N[C@@H]3C[C@H]4CC[C@@H](C3)N4CCC#N)n2)n[nH]1 | Mitogen-activated protein kinase kinase kinase 2 (MAP3K2, Homo sapiens, UniProt Q9Y2U5) | competition with immobilised ligand | – | – | 0.019
O=C1Nc2ccccc2C1=O | Parkinson disease protein 7 (PARK7, Homo sapiens, UniProt Q99497) | SPR | – | – | 2
FC(F)(F)c1n[nH]cc1-c1nc2ccc3[nH]ncc3c2c2c1CCCC2 | Tyrosine-protein kinase ABL1, phosphorylated (ABL1, Homo sapiens, UniProt P00519) | competition with immobilised ligand | – | – | 7.2
Cc1cc2nc3c(=O)[nH]c(=O)nc-3n(C[C@H](O)[C@H](O)[C@H](O)COP(=O)(O)OP(=O)(O)OC[C@H]3O[C@@H](n4cnc5c(N)ncnc54)[C@H](O)[C@@H]3O)c2cc1C | CPEB4 (Homo sapiens, UniProt Q17RY0) | – | – | lysate | 0.005
CC(C)C[C@H](NC(=O)[C@H](C)NC(=O)[C@@H](NC(=O)[C@H](CCCCN)NC(=O)[C@H](CC(=O)O)NC(=O)[C@H](Cc1ccc(OP(=O)(O)O)cc1)NC(=O)[C@H](C)NC(=O)[C@H](CC(N)=O)NC(=O)[C@@H]1CCCN1C(=O)[C@@H](NC(=O)[C@H](CCCNC(=N)N)NC(=O)[C@H](CCCCN)NC(=O)CCCCCNC(=O)CCCC[C@@H]1SC[C@@H]2NC(=O)N[C@@H]21)C(C)C)[C@@H](C)O)C(=O)N[C@@H](C)C(=O)N[C@@H](CC(C)C)C(=O)N[C@@H](CCC(=O)O)C(=O)O | Tyrosine-protein kinase ABL1, SH2 (ABL1, Homo sapiens, UniProt P00519) | ITC | – | – | 85.5
O=c1cccccc1O | Carbonic anhydrase 2 (CA2, Homo sapiens, UniProt P00918) | ITC | – | – | 1680
Cc1cnc(-c2ccc(-c3ccc(NC(=O)Nc4c(F)cc(F)cc4F)cc3F)c3c2C(=O)NC3)[nH]1 | Dual specificity mitogen-activated protein kinase kinase 6 (MAP2K6, Homo sapiens, UniProt P52564) | competition with immobilised ligand | – | – | 0.012
NS(=O)(=O)C(F)(F)F | Carbonic anhydrase 1 (CA1, Homo sapiens, UniProt P00915) | ITC | pH 6 | – | 0.164
O=C(O)c1cc(O)c2c(c1)C(=O)c1cccc(O)c1C2=O | Oxysterols receptor LXR-alpha (NR1H3, Homo sapiens, UniProt Q13133) | SPR | – | – | 46.7
CC#CC(=O)N1CC[C@@H](n2cc(-c3ccc(Oc4c(F)cccc4F)cc3)c3c(N)n[nH]c(=O)c32)C1 | Tyrosine-protein kinase ITK/TSK (ITK, Homo sapiens, UniProt Q08881) | competition with immobilised ligand | – | – | > 3
COc1cc2c(Oc3ccc4[nH]c(C)cc4c3F)ccnc2cc1OCC1(N)CC1 | AMP-activated protein kinase (AMPK) alpha-1/beta-1/gamma-1 (PRKAG1/PRKAA1/PRKAB1, Homo sapiens, UniProt P54619+Q13131+Q9Y478) | SPR | – | – | 23.5
